Most compounds without a hit are left out; they make up all but 2.6% or so of the library.
MITF act: MITF TRPM1 promoter activation in melanoma cells. activation, % at 12.5 µM. SK-MEL-5 TRPM1-promoter luciferase, 24 h; % of positive control, neutral wells = 0. actives 0.75% (n = 300,000);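 active = mean activation of at least 80% with every replicate also reaching 80%; inconclusive = mean reaches 80% but some replicate falls short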;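 also: 0% = neutral control wells and 100% = parthenolide positive control wells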
Vif inh: blocks HIV Vif function; HEK293T cells, Vif self-association by quenched fluorescence, imaging, 24 h; inhibition, % at 7.49 µM; actives 0.35% (n = 340,000); AID 602346; in the data active = inhibition above about 50%, passing the limit was not always enough; inconclusive = no clear call, values can overlap the other calls; inactive = below about 31%
Wnt bcat act: Wnt/beta-catenin pathway activation | Wnt/beta-catenin reporter cell assay, activator, plate reader | activation, % at 9.35 µM | actives 1.2% (n = 300,000) | AID 743398; in the data active = activation above about 30%, passing the limit was not always enough; inconclusive = no clear call, values can overlap the other calls;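 also: 0% = neutral control wells and 100% = positive control wells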
XiGFP reactiv: reactivates the inactive X chromosome in mouse fibroblasts | XiGFP mouse fibroblasts, % GFP-positive cells imaging, 3 d; cells co-treated with 5-aza-dC sensitizer; scaled so ellipticine positive control = 100% | activation, % at 7.58 µM | actives 0.055% (n = 360,000);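 active = mean normalized replicate activation at least 10% and every replicate at or above 10%; inconclusive = only one of the two criteria met; inactive = mean below 10% and not all replicates reach 10%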;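 also: 0% = median of on-plate neutral control wells and 100% = ellipticine 6 µM median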
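Assay system – SV40-immortalized XiGFP fibroblast cells, line 68-5-11 · Buffer or medium – DMEM supplemented with 5-aza-dC as sensitizing agent · Dosing – one concentration, pinned · Benchmarks – positive control ellipticine, 6 µM final · Times – 3 days compound exposure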
esBAF inh: SWI/SNF esBAF complex inhibition; mouse ES cells, Bmi1-luciferase knock-in reporter, 24 h; 100% = twice the neutral-well signal; reporter increase, % at 12.5 µM; actives 2% (n = 350,000); AID 602393; in the data active = activation above about 40%; inconclusive = no clear call, values can overlap the other calls;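 also: 0% = median of the plate's neutral control wells and 100% = double that signal; a rise in the Bmi1 reporter signal indicates esBAF inhibition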
* = called active by the depositor; ? = inconclusive; nt = no result shown.

SMILES	MITF act	Vif inh	Wnt bcat act	XiGFP reactiv	esBAF inh
CO[C@@H]1CN(C)C(=O)c2ccc(NC(=O)c3ccc(F)cc3)cc2OC[C@@H](C)N(C(=O)c2ccc(F)cc2)C[C@H]1C	nt	nt	nt	0.2	0.4
O=C(NCCc1nc(-c2ccccc2Cl)no1)c1ccccc1	1.4	11.1	-0.3	0.7	1.1
CC1CCN(C(=O)COC(=O)c2cc(Cl)c3c(c2)OCO3)CC1	64.0	0.4	32.1*	0.1	30.8
C(=C\c1ccccc1)/C=N/Nc1nc2ccccc2[nH]1	25.8	5.0	90.4*	1.8	nt
CCOC(=O)Cc1csc(NC(=O)c2ccc3ncsc3c2)n1	2.1	-1.7	22.4	0.2	51.9*
O=C(Nc1ccc(O)cc1)c1c(O)c2c([nH]c1=O)CCCC2	86.4*	-2.9	21.3	0.0	nt
CCCCC[C@@H](O)c1cc2ccccc2c(=O)o1	-3.7	7.5	11.3	0.0	43.4*
COc1cccc(C=NNC(=S)NC2CC3CCC2C3)c1O (centres undefined)	nt	nt	37.2*	-0.2	nt
O=C(/C=C/c1ccccc1Cl)Nc1ccc2c(c1)C(=O)NC2=O	nt	nt	-5.0	0.0	0.5
CO[C@H]1CN(C)C(=O)c2cc(NC(C)=O)ccc2OC[C@H](C)N(C(=O)CN(C)C)C[C@H]1C	nt	nt	nt	-0.1	nt
c1ccc(SCc2nc(-c3cccnc3)no2)cc1	108.5*	-3.7	nt	nt	13.4
Clc1ccccc1CSc1cnnc2ccccc12	47.8	13.2	-5.2	-0.2	45.1*
O=C(CNC1CCCCC1)N1CCc2ccccc2C1	nt	3.4	-3.0	nt	nt
CC(C)CC#Cc1ccc2c(c1)O[C@@H](CN(C)C(=O)Cc1ccccc1)[C@@H](C)CN([C@@H](C)CO)S2(=O)=O	nt	nt	nt	-0.1	6.8
Cc1c(Cl)cccc1NC(=O)c1cccc(OC(F)F)c1	11.3	12.0	7.0	nt	50.2*
O=C(O)COn1c(-c2ccccc2)nc2ccc([N+](=O)[O-])cc21	59.4	-9.2	12.4	0.0	48.7*
Cc1ccc(O)c(C(=O)CC(=O)c2ccccc2Cl)c1	21.9	-8.2	8.8	0.0	nt
COc1ccc2c3c(n(C)c2c1)[C@@H](CO)N(C(=O)NC(C)C)CC31CN(CC2CCCC2)C1	nt	nt	nt	0.3	nt
COc1ccc(CN(C)C[C@@H]2Oc3ccc(NS(=O)(=O)c4ccccc4)cc3CC(=O)N([C@H](C)CO)C[C@H]2C)cc1	nt	nt	nt	0.0	-1.6
COc1ccc(CNC(=O)C[C@H]2CC[C@@H](NC(=O)c3ccc4c(c3)OCO4)[C@H](CO)O2)cc1	nt	nt	nt	-0.2	-4.7
Cc1nc2ccc(NC(=O)c3ccc(Cl)s3)cc2s1	87.1*	5.1	12.3	0.1	79.0*
COc1ccc(C(=O)NC(=S)NNC(=O)c2ccncc2)cc1Br	-8.1	-2.3	-4.4	-0.1	9.6
Cc1cc(NC(=O)c2cccc(Cl)c2)n[nH]1	66.2	-15.2	29.3	0.0	47.2*
O=C(c1ccc(-c2ccc([N+](=O)[O-])cc2)o1)N1CCCCC1	50.8	-1.9	75.4*	-0.1	nt
CC(C)n1c(=O)c2ccccc2n1C(=O)c1ccccc1	nt	-3.3	0.8	-0.1	-2.2
SMILES	MITF act	Vif inh	Wnt bcat act	XiGFP reactiv	esBAF inh
Cc1cc(C[n+]2cc(Cl)ccc2N)c2ncccc2c1	1.7	5.6	-0.6	0.0	0.3
CNC[C@H]1OCCCC[C@H](C)Oc2ccc(NC(=O)c3ccccc3)cc2C(=O)N([C@@H](C)CO)C[C@@H]1C	nt	nt	nt	-0.1	1.8
O=C(NC(=S)N(CCO)Cc1ccccc1)c1ccc(S(=O)(=O)N2CCCC2)cc1	-1.3	-2.5	45.1*	0.0	nt
O=C(C[C@@H]1CC[C@H](NC(=O)CC2CC2)[C@@H](CO)O1)NCc1ccccc1	nt	nt	nt	-0.5	nt
CC1Cc2nc(SCC(=O)c3ccccc3)n(Cc3ccccc3)c(=O)c2S1 (centres undefined)	nt	-8.5	15.5	0.1	81.3*
S=C(NCCc1ccccc1)Nc1ccc(Nc2ccccc2)cc1	1.9	-1.7	-0.9	0.0	13.6
CC(OC(=O)/C=C/c1ccc2ccccc2n1)C(=O)N(C)c1ccccc1 (centres undefined)	-9.4	-2.0	-26.1	0.1	46.8*
C[C@@H]1CN(C)C(=O)Cc2cc([N+](=O)[O-])ccc2O[C@H]1CN(C)C(=O)OC(C)(C)C	nt	nt	nt	0.4	nt
COc1ccc(NC(=O)c2ccc3c(c2)N(C)CCS3)cc1	nt	23.0	52.7*	0.0	85.3*
CCc1ccc(NC(=O)c2ccc3nc(N)sc3c2)cc1	?	-2.1	nt	nt	49.8*
O=C(NCc1nnc(SCC(=O)N2CCCCC2)o1)c1c(F)cccc1F	2.7	-5.3	-1.1	0.7	-5.0
CCOC(=O)c1nn(-c2ccc(C)cc2)cc1O	73.1	4.8	nt	nt	3.4
O=C(C[C@H]1C[C@@H]2c3cc(NC(=O)C4CCOCC4)ccc3O[C@@H]2[C@@H](CO)O1)NCc1ccccn1	nt	nt	nt	0.4	-0.3
CCC(CC)C(=O)NCCc1cc2ccc(C)cc2[nH]c1=O	1.2	7.0	-1.6	-0.1	-2.2
N/C(Cc1cccs1)=N\OC(=O)COc1ccc(Cl)cc1Cl	?	nt	nt	nt	71.4*
Cc1ccc(Cn2cc(-c3ccccc3)nn2)cc1	52.2	-12.5	20.3	0.0	57.0*
COc1cc(NC(=O)c2ccc3nsnc3c2)cc(OC)c1OC	4.9	-5.3	3.6	0.0	0.8
COc1ccc(C)cc1NC(=O)C1CCN(C(=O)c2ccco2)CC1	-2.7	53.9*	0.3	0.0	-2.9
S=C(NCc1ccccn1)Nc1ccc(Cl)cc1Cl	28.0	-3.9	nt	nt	49.4*
Cc1ccnc(NC(=O)c2ccc3c(c2)C(=O)N(CC2CCCO2)C3=O)c1 (centres undefined)	7.9	nt	0.8	1.0	nt
Cc1ccc(S(=O)(=O)N(C)C[C@@H]2Oc3ccc(NS(=O)(=O)c4ccc(F)cc4)cc3C(=O)N([C@H](C)CO)C[C@@H]2C)cc1	nt	nt	nt	0.6	2.6
COc1ccc(C)cc1NC(=O)C1CCCN1S(=O)(=O)c1ccccc1F (centres undefined)	-2.1	?	62.3*	0.1	3.7
O=C(NC1(C(=O)NC2CCCCC2)CCCCC1)c1ccc2c(c1)OCO2	-2.7	8.3	-1.1	nt	nt
COc1ccccc1CNC(=O)C[C@H]1CC[C@H](NC(=O)CN(C)C)[C@H](CO)O1	nt	nt	nt	0.1	-4.0
O=C(NC(=S)Nc1ncc(Br)cc1Br)c1ccccc1	35.8	-15.9	11.9	0.0	53.0*
O=C1NC2(CCCCC2)C(=O)N1c1ccc(Cl)cc1	nt	-0.2	5.5	0.1	0.6

Assay outcomes: PubChem, Broad Institute
